Measured values published in ChEMBL document CHEMBL3227986, “Design of species- or isozyme-specific enzyme inhibitors. 1. Effect of thymidine substituents on affinity for the thymidine site of hamster cytoplasmic thymidine kinase” (J Med Chem, 1979).
Active and inactive are the calls of the source. The calls are words filed in the database; no cut-off is given here.

Tests used:
[1] = molecular target: T1, Thymidine kinase, cytosolic (Cricetulus griseus) (UniProt P09768); test: Inhibition of thymidine kinase in BHK21 (C13) cells using thymidine as substrate assessed as formation of TMP at 14.4 mM; type: cell-based; settings: Mesocricetus auratus
T1 sequence (whole entry): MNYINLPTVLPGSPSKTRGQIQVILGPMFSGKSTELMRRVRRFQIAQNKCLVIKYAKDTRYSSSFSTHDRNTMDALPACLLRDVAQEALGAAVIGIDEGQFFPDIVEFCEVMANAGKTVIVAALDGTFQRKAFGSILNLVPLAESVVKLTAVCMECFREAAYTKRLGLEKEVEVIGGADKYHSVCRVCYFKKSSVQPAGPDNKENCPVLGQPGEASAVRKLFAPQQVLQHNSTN
In short: (§1)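 BHK21(C13) 100000g supernatant in Tris-HCl 0.05 M pH 8.0, ATP 5 mM, MgCl2 2.5 mM, [14C]thymidine 3.6 μM, 10 min at 37 °C. Reaction stopped by boiling; [14C]TMP bound to DEAE-cellulose disks and counted by liquid scintillation, corrected for unincubated blanks.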

[2] = molecular target: T1, Thymidine kinase, cytosolic (Cricetulus griseus); test: Inhibition of thymidine kinase in BHK21 (C13) cells using thymidine as substrate assessed as formation of TMP at 7.2 mM; type: cell-based; settings: Mesocricetus auratus; in short: as §1
[3] = molecular target: T1, Thymidine kinase, cytosolic (Cricetulus griseus); test: Inhibition of thymidine kinase in BHK21 (C13) cells using thymidine as substrate assessed as formation of TMP at […]; type: cell-based; settings: Mesocricetus auratus
[4] = molecular target: T1, Thymidine kinase, cytosolic (Cricetulus griseus); test: Inhibition of thymidine kinase in BHK21 (C13) cells using thymidine as substrate assessed as formation of TMP at 0.74 mM; type: cell-based; settings: Mesocricetus auratus; in short: as §1
[5] = molecular target: T1, Thymidine kinase, cytosolic (Cricetulus griseus); test: Inhibition of thymidine kinase in BHK21 (C13) cells using [14C]thymidine at 200 uM after 10 mins by liquid scintillation spectrometer analysis relative to control in presence of Mg2+; type: cell-based; settings: Mesocricetus auratus
[6] = molecular target: T2, Thymidine kinase 2, mitochondrial (Homo sapiens) (UniProt O00142); test: Inhibition of human mitochondrial thymidine kinase using [14C]thymidine at 0.19 mM after 10 mins by liquid scintillation spectrometer analysis relative to control in presence of Mg2+
T2 sequence (whole entry): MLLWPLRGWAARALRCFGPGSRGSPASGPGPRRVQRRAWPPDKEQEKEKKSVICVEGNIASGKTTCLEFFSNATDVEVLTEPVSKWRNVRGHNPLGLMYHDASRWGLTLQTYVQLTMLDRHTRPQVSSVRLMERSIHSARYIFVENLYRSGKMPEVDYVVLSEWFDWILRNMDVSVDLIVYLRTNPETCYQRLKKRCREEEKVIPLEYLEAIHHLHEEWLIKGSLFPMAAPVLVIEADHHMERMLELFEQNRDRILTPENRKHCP

[7] = molecular target: T1, Thymidine kinase, cytosolic (Cricetulus griseus); test: Activity at thymidine kinase in BHK21 (C13) cells at 400 uM after 30 mins relative to thymidine; type: cell-based; settings: Mesocricetus auratus
In short: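 Radiolabeled thymidine or 2'-deoxyuridine derivatives tested as substrates: 40 μL BHK21(C13) 100000g supernatant, Tris-HCl 0.05 M pH 8.0, ATP 5 mM, MgCl2 2.5 mM, no thymidine, 30 min at 37 °C. Products separated by paper electrophoresis in 0.05 M triethylammonium bicarbonate pH 7.6; radioactivity counted in the TMP region.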

[8] = molecular target: T1, Thymidine kinase, cytosolic (Cricetulus griseus); test: Inhibition of thymidine kinase in BHK21 (C13) cells using [14C]thymidine at 50 uM after 10 mins by liquid scintillation spectrometer analysis relative to control in presence of Mg2+; type: cell-based; settings: Mesocricetus auratus
[9] = molecular target: T2, Thymidine kinase 2, mitochondrial (Homo sapiens); test: Effect on human mitochondrial thymidine kinase using [14C]thymidine at 2 mM after 10 mins by liquid scintillation spectrometer analysis relative to control in presence of Mg2+
[10] = molecular target: T3, Thymidine kinase, cytosolic (Homo sapiens) (UniProt P04183); test: Effect on human cytoplasmic thymidine kinase using [14C]thymidine at 2 mM after 10 mins by liquid scintillation spectrometer analysis relative to control in presence of Mg2+
T3 sequence (whole entry): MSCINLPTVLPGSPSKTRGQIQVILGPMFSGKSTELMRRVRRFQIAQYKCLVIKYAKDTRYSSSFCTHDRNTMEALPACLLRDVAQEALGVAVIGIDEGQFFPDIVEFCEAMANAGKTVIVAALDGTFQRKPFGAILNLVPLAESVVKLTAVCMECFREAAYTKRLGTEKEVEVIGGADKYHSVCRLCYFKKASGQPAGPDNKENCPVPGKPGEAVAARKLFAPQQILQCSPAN

[11] = molecular target: T1, Thymidine kinase, cytosolic (Cricetulus griseus); test: Effect on thymidine kinase in BHK21 (C13) cells using [14C]thymidine at 5 mM after 10 mins by liquid scintillation spectrometer analysis relative to control in presence of Mg2+; type: cell-based; settings: Mesocricetus auratus
In short: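 BHK21(C13) high-speed supernatant, 10 min at 37 °C, [14C]TMP on DEAE-cellulose disks, scintillation counting. Phosphate donors (nucleoside triphosphates 5 mM, giving 2.5 mM Mg2+ triphosphates) tested with 14.4 μM [14C]thymidine. Inhibitor assays used 0.19 mM [14C]thymidine: 5-iodo nucleosides at 0.19 mM with saturating Mg2+-ATP, or dCTP 5 mM with ATP 5 mM and MgCl2 7.5 mM.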

[12] = molecular target: T1, Thymidine kinase, cytosolic (Cricetulus griseus); test: Inhibition of thymidine kinase in BHK21 (C13) cells using [14C]thymidine at 100 to 200 uM after 10 mins by liquid scintillation spectrometer analysis relative to control in presence of Mg2+; type: cell-based; settings: Mesocricetus auratus
[13] = molecular target: T1, Thymidine kinase, cytosolic (Cricetulus griseus); test: Inhibition of thymidine kinase in BHK21 (C13) cells using thymidine as substrate assessed as formation of TMP at 0.1 mM; type: cell-based; settings: Mesocricetus auratus; in short: as §1
[14] = molecular target: T1, Thymidine kinase, cytosolic (Cricetulus griseus); test: Inhibition of thymidine kinase in BHK21 (C13) cells using thymidine as substrate assessed as formation of TMP at 0.2 mM; type: cell-based; settings: Mesocricetus auratus; in short: as §1
[15] = molecular target: T4, Thymidine kinase, cytosolic (Mus musculus, UniProt P04184); test: Competitive inhibition of thymidine kinase in mouse Ehrlich's ascites cells
T4 sequence (P04184 whole entry): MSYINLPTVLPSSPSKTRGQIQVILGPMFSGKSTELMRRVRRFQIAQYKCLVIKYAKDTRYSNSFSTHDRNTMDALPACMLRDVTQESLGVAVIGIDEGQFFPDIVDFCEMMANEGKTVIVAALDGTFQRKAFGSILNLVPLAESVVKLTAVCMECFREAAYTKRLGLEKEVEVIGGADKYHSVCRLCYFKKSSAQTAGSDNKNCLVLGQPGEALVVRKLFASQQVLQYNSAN

[16] = molecular target: T1, Thymidine kinase, cytosolic (Cricetulus griseus); test: Inhibition of thymidine kinase in BHK21 (C13) cells using thymidine as substrate assessed as formation of TMP at 1.4 mM; type: cell-based; settings: Mesocricetus auratus; in short: as §1

## CCn1c(=O)ccn([C@H]2C[C@H](O)[C@@H](CO)O2)c1=O
[1]
  inhibition: 45%
[2]
  inhibition: 24%

## Nc1ccn([C@H]2C[C@H](O)[C@@H](CO)O2)c(=O)n1
[3]
  inhibition: 10%
[4]
  inhibition: 24%

## CCNc1cn([C@H]2C[C@H](O)[C@@H](COP(=O)(O)OP(=O)(O)OP(=O)(O)O)O2)c(=O)[nH]c1=O
[5]
  inhibition: Active

## O=c1[nH]c(=O)n([C@H]2C[C@H](O)[C@@H](CO)O2)cc1I
[6]
  inhibition: 31%

## CC(=O)NCC(O)[C@H]1O[C@@H](n2cc(C)c(=O)[nH]c2=O)C[C@@H]1O (stereo in doubt; [14C]4a)
[7]
  Activity: inactive

## Cc1cn([C@H]2C[C@H](O)[C@@H](COP(=O)(O)OP(=O)(O)OP(=O)(O)O)O2)c(=O)[nH]c1=O
[8]
  inhibition: Active

## Nc1ccn([C@@H]2O[C@H](COP(=O)(O)OP(=O)(O)OP(=O)(O)O)[C@@H](O)[C@H]2O)c(=O)n1
[9]
  Activity: 79%
[10]
  Activity: 21%
[11]
  Activity: 15%

## Nc1ncnc2c1ncn2[C@@H]1O[C@H](COP(=O)(O)OP(=O)(O)OP(=O)(O)O)[C@@H](O)[C@H]1O
[9]
  Activity: 100%
[10]
  Activity: 100%
[11]
  Activity: 100%

## Nc1nc(=O)c2ncn([C@@H]3O[C@H](COP(=O)(O)OP(=O)(O)OP(=O)(O)O)[C@@H](O)[C@@H]3O)c2[nH]1
[9]
  Activity: 46%
[10]
  Activity: 36%
[11]
  Activity: 6%

## CCC(=O)NCC(OP(=O)(O)OP(=O)(O)OP(=O)(O)O)[C@H]1O[C@@H](n2cc(C)c(=O)[nH]c2=O)C[C@@H]1O (single isomer, unassigned)
[12]
  inhibition: Active

## O=c1ccn([C@H]2C[C@H](O)[C@@H](CO)O2)c(=O)[nH]1
[13]
  inhibition: 38%
[14]
  inhibition: 59%

## CCOC1N([C@H]2C[C@H](O)[C@@H](CO)O2)C(=O)NC(=O)C1(C)Br (single isomer, unassigned; more polar)
[15]
  Ki: 24 µM

## CC(=O)NCC(O)[C@H]1O[C@@H](n2cc(C)c(=O)[nH]c2=O)C[C@@H]1O (stereo in doubt; [14C]4b)
[7]
  Activity: inactive

## CC[S+]([O-])C[C@H]1O[C@@H](n2cc(C)c(=O)[nH]c2=O)C[C@@H]1O (stereo partly specified)
[3]
  inhibition: 30%
[16]
  inhibition: 13%

## CCn1c(=O)c(C)cn([C@H]2C[C@H](O)[C@@H](CO)O2)c1=O
[13]
  inhibition: 13%
[14]
  inhibition: 26%
